Data set [1] in a line: Stability in simulated intestinal fluid for >24 hrs. It counts as physicochemical. The settings on record: simulated gi fluid. Put shortly: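 Stability tested in simulated gastric fluid containing pepsin and simulated intestinal fluid containing pancreatin.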
The subject of data set [2] is Hepatitis B virus. Put plainly: Antiviral activity against HBV infected in human primary hepatocyte cells assessed as decrease in HBeAg level pre-infected cells with virus followed by compound treatment for 3 days and subsequent replacement of medium with compound measured after 4 days by CLIA. It counts as functional, organism-based.
The nature of data set [3]: Plasma protein binding in human at 1 uM incubated for 4 to 24 hrs by equilibrium dialysis method. It counts as ADME, cell-free. The settings on record: time 4-24 hrs, read-out: PPB (converted). Put shortly: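 Rapid equilibrium dialysis in mouse, rat, dog, monkey or human plasma for 4 or 24 h; test concentrations 1, […].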
In general terms: In equilibrium dialysis free small molecules cross a membrane that holds back macromolecules.

A short description of data set [4]: Ratio of drug concentration in blood to plasma in dog at 5 uM incubated for 60 mins. It counts as ADME, cell-free, Canis lupus familiaris. Put shortly:
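Compound at 5 μM in whole blood of each species, 37 ± 1 °C for 60 min; blood-to-plasma ratio and red blood cell partitioning determined.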

Data set [5] is described as follows: Volume of distribution at steady state in C57BL/6J mouse at 1 mg/kg, iv by LC-MS/MS analysis. The data set is classed as ADME, organism-based. The note with it: in vivo, read-out: Vdss. A digest of the protocol:
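Fasted males (C57BL6 mice, Sprague−Dawley rats, beagle dogs, cynomolgus monkeys) given a single IV dose of 1 mg/kg in 80% PEG 400 in water. Plasma concentrations measured by LC-MS/MS. Vss derived by noncompartmental analysis using nominal dose and nominal sampling times.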

Data set [6] in a line: Clearance in Sprague-Dawley rat at 1 mg/kg, iv by LC-MS/MS analysis. The data set is classed as ADME, organism-based. The settings on record: in vivo. A digest of the protocol:
(§1)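 Single dose to fasted male C57BL6 mice, Sprague-Dawley rats, beagle dogs and cynomolgus monkeys, either IV at 1 mg/kg or PO as a solution at 5 mg/kg, in 80% PEG 400 in water. Plasma concentrations were measured by LC-MS/MS. PK parameters come from noncompartmental analysis using nominal doses and nominal sampling times.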

The nature of data set [7]: Half life in Sprague-Dawley rat at 1 mg/kg, iv by LC-MS/MS analysis. The data set is classed as ADME, organism-based. The note with it: in vivo. Put shortly:
as §1

Data set [8] in a line: Cmax in Sprague-Dawley rat at 5 mg/kg, po by LC-MS/MS analysis. It counts as ADME, organism-based. The settings on record: in vivo. A digest of the protocol:
as §1

Data set [9] can be described thus: Oral bioavailability in Sprague-Dawley rat at 5 mg/kg by LC-MS/MS analysis. The data set is classed as ADME, organism-based. The settings on record: in vivo. Put shortly:
(§2)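 Fasted male C57BL6 mice, Sprague–Dawley rats, beagle dogs, cynomolgus monkeys; single IV dose 1 mg/kg or PO solution 5 mg/kg in 80% PEG 400 in water; plasma concentrations measured, noncompartmental analysis with nominal doses and times; F from PO vs IV AUC.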

A short description of data set [10]: Half life in Beagle dog at 1 mg/kg, iv by LC-MS/MS analysis. It counts as ADME, organism-based, Canis lupus familiaris. The settings on record: in vivo. A digest of the protocol: as §1
A short description of data set [11]: Oral bioavailability in Beagle dog at 5 mg/kg by LC-MS/MS analysis. The data set is classed as ADME, organism-based, Canis lupus familiaris. The settings on record: in vivo. Put shortly:
as §2

Data set [12] can be described thus: Half life in Cynomolgous monkey at 1 mg/kg, iv by LC-MS/MS analysis. It counts as ADME, organism-based, Macaca fascicularis. The settings on record: cynomolgus monkey, in vivo. A digest of the protocol: as §1
In data set [13] the test system is Hepatitis B virus. In words: Antiviral activity against AAV-Hepatitis B virus infected in C57BL/6 mouse assessed as reduction in baseline HBV DNA production at 15 mg/kg, po bid measured after 56 days. It counts as functional. The note with it: time 56 day.
In data set [14] the test system is Hepatitis B virus. In words: Antiviral activity against AAV-Hepatitis B virus infected in C57BL/6 mouse assessed as reduction in baseline HBV DNA production at 15 mg/kg, po bid for 56 days followed by induction of compound washout period measured after 7 days. The data set is classed as functional. The settings on record: time 63 day.
In data set [15] the test system is MDCKII-MDR1. In words: Substrate activity at p-gp in MDCKII-MDR1 cells incubated for 150 mins. The data set is classed as cell-based. The note with it: Canis lupus familiaris. A digest of the protocol: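 P-gp substrate test in MDR1-MDCK II and parental MDCK II cells, with or without the P-gp inhibitor GF120918, 150 min incubation. Parent compound run at 2 μM; prodrug at 2, 10 and 100 μM.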

Data set [16] addresses Broad substrate specificity ATP-binding cassette transporter ABCG2 (Homo sapiens, UniProt Q9UNQ0). Put plainly: Inhibition of BCRP in human Caco-2 cells using estrone 3-sulfate as substrate. The data set is classed as cell-based. A digest of the protocol: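 Inhibition of estrone 3-sulfate (5.00 μM) transport in Caco-2 cells was measured at eight concentrations (0.0229–50.0 μM or 0.0457–100 μM). Percent inhibition relative to vehicle control was used to calculate IC50.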

Data set [17] has as its target Multidrug and toxin extrusion protein 1 (Homo sapiens, UniProt Q96FL8). In words: Inhibition of MATE1 (unknown origin) transfected in HEK293 cells. It counts as cell-based. A digest of the protocol: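 HEK-293 cells transfected with the uptake transporter; uptake of known probe substrates measured with test compound at eight concentrations (0.0229–50.0 μM or 0.0457–100 μM); inhibition at each concentration used to calculate IC50.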

Data set [18] addresses Organic anion transporter 1 (Homo sapiens). Put plainly: Inhibition of OAT1 (unknown origin) transfected in HEK293 cells.
Data set [19] can be described thus: Metabolic stability in human assessed as half life at 1 uM incubated upto 180 mins.

The values that follow come from ChEMBL document CHEMBL6092224, “The Discovery and Preclinical Profile of ALG-000184, a Prodrug of the Potent Hepatitis B Virus Capsid Assembly Modulator ALG-001075” (J Med Chem, 2024).

Activity calls are given as the source filed them. The calls are words filed in the database; no cut-off is given here. A value given as a limit tells only on which side of the number the result lay.

Sequence of Multidrug and toxin extrusion protein 1 (Q96FL8 whole entry): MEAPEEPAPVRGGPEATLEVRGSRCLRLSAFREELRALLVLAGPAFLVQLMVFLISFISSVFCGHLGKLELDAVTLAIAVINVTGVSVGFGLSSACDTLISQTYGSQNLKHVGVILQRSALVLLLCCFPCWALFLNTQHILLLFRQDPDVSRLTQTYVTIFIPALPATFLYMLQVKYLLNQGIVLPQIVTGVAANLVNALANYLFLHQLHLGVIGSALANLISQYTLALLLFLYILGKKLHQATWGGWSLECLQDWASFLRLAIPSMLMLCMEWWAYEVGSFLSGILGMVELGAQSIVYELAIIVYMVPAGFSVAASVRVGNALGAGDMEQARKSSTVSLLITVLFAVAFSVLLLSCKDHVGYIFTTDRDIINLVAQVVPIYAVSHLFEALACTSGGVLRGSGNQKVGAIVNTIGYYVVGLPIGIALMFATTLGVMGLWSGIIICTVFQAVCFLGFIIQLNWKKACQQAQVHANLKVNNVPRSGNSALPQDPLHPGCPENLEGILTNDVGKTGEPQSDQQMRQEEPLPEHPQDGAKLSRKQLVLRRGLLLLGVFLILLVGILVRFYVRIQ
Sequence of Broad substrate specificity ATP-binding cassette transporter ABCG2 (Q9UNQ0 whole entry): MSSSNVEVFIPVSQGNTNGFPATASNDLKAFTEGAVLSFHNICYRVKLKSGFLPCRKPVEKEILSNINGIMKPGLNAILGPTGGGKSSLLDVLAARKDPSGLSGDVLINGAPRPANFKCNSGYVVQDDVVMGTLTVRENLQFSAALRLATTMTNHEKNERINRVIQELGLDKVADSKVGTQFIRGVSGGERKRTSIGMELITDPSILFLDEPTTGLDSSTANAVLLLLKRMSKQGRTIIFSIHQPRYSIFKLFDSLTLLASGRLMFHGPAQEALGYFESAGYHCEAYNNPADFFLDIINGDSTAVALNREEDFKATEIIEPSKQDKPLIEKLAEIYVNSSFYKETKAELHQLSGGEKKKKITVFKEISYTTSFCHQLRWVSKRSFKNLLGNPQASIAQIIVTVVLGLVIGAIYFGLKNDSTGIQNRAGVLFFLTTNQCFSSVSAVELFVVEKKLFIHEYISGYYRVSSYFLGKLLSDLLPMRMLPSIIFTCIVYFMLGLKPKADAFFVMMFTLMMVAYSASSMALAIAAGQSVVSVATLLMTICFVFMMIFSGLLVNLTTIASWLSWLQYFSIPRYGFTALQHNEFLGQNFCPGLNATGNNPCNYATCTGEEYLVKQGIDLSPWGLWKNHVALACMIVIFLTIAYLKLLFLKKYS

With `C#CC1(N(COP(=O)([O-])[O-])C(=O)C(=O)c2c(C)c(C(=O)Nc3ccc(F)c(C#N)c3)n(C)c2C)COC1.[Na+].[Na+]`, the Stability result in data set [1] was “Stable”.

By EC50 is commonly meant the concentration that produces a half-maximal response. By clearance is commonly meant a measure of how efficiently the substance is removed, as volume per time. By half-life is commonly meant how long it takes for the measured level to halve. The term Cmax denotes the highest concentration seen after dosing. Broadly, the bioavailability is the share of a dose that reaches the circulation, judged against a reference dose that is usually intravenous. By IC50 is commonly meant the concentration at which inhibition is half-maximal. Turning to `C#CC1(NC(=O)C(=O)c2c(C)c(C(=O)Nc3ccc(F)c(C#N)c3)n(C)c2C)COC1`, the EC50 in data set [2] was determined as 0.0105 µM. Moreover, the fraction unbound at 1 µM in data set [3] was 0.191. The blood plasma ratio at 1 h, 5 µM in data set [4] was found to be 0.82. The Vd in [5] was found to be 1 L/kg. Moreover, in data set [6], the clearance came to 6.09 mL/min/kg. Besides, the half-life in data set [7] is 1.64 h; in [10], 6.38 h; in data set [12], 1.85 h. In data set [8], the concentration peaked (Cmax) at 1830 ng/mL. For the same compound, the bioavailability in [9] is 62.8%; in data set [11], 57.5%. Moreover, the Activity is recorded as -1.47 log10IU/ml in data set [13] and -2.16 log10IU/ml in data set [14]. Moreover, the outcome in [15] was Active. In addition, the IC50 in data set [16], in data set [17] and in data set [18] was over 11.8 µM throughout. In addition, the half-life at 1 µM in data set [19] is over 6 h.
